Measurements as given in the array DNA melting data of Ke et al. (doi:10.1101/2024.01.08.574731).

Assays:
[1] = folding enthalpy; higher = less favourable; fluorescence melt of hairpins on a sequencing array, two-state fit; details: sodium 0.088 M
Procedure, shortened: (§1)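 Hairpins were imaged by Cy3 fluorescence on a sequenced MiSeq flow cell with annealed Cy3 and quencher oligos, in 50 mM Na-HEPES pH 8.0, 25 mM NaCl, in 2.5 °C steps up to 60 °C. Bootstrapped two-state fits of normalised signals gave melting temperature and folding enthalpy. Four replicates were combined by inverse variance, and fitted temperatures were raised by 9.35 °C to match UV melts.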

[2] = melting temperature; fluorescence melt of hairpins on a sequencing array, two-state fit, raised by 9.35 °C to match UV melts; details: sodium 0.088 M
Procedure, shortened: as §1

Sequence	folding enthalpy [1]	Tm [2]
GCAAAGCGAAAGCATCGC ((.(.((....)).).))	-10.8 kcal/mol	35.4 °C
GTAAGCGGAAACGCTTAC (((((((....)))))))	-36.1 kcal/mol	65.2 °C
GGACTTGGAAACAAGCCC ((.((((....)))).))	-31 kcal/mol	46.1 °C
GAGTGCGGAAACACACCC (.(((.(....).))).)	-15.5 kcal/mol	28.1 °C
GCGGGATTCCGC ((((....))))	-20.5 kcal/mol	59.1 °C
GGATAAGGAAACTTATTC (.(((((....))))).)	-21.2 kcal/mol	30.4 °C
GATCGAGATTCGATC ((((((...))))))	-41.4 kcal/mol	50.4 °C
GATCAGCCCTCTGATC ((((((....))))))	-35.3 kcal/mol	50.1 °C
GTGGGCGAAAGCCCTCAC ((((((....)))..)))	-8.43 kcal/mol	39.5 °C
GTACGCGAAAGCGAGTAC ((((((....)))..)))	-13.8 kcal/mol	41.1 °C
GTCGACGAAAGTCGGGAC ((((((....)))..)))	-10.5 kcal/mol	39.1 °C
GATCGTCACAACGATC ((((((....))))))	-39.3 kcal/mol	56.9 °C
GATCGTGGCGACGATC ((((((....))))))	-29.9 kcal/mol	61.4 °C
GTGCACCGAAAGGTTCAC (((.(((....))).)))	-42 kcal/mol	50.5 °C
GCAATACCGAAAGGTTGC (((..(((....))))))	-21.6 kcal/mol	45.5 °C
GTTCACGAAAGTGAAC ((((((....))))))	-34.7 kcal/mol	68.4 °C
GTCTCCGAAAGGATCGAC ((((((....)))..)))	-14.7 kcal/mol	31.4 °C
GACCACGAAAGTGGGTC ((((((....))).)))	-13.7 kcal/mol	60.1 °C
GGTGGGGGAAACCCCGCC ((.((((....)))).))	-27.5 kcal/mol	61.4 °C
GCGTAAGGAAACTCACGC ((((.((....)).))))	-26.5 kcal/mol	43.8 °C
GCCTTCCGAAAGGAGGC (((.(((....))))))	-29.8 kcal/mol	59.4 °C
GCAAGCGAAAGCTCTTGC ((((((....)))..)))	-16.1 kcal/mol	43.6 °C
GATCCTCTAAAGGATC ((((((....))))))	-39.3 kcal/mol	52.4 °C

Sequence	folding enthalpy [1]	Tm [2]
GAGGACACGAAAGTGCTC (((..(((....))))))	-14.4 kcal/mol	35.9 °C
GATCTCAACCGAGATC ((((((....))))))	-45.1 kcal/mol	51.9 °C
GATCACGAACGTGATC ((((((....))))))	-42.4 kcal/mol	67.3 °C
GACAGACGAAAGTCAGTC (((.(((....))).)))	-28.2 kcal/mol	51.7 °C
GATCTCATGTGAGATC ((((((....))))))	-36.2 kcal/mol	52.9 °C
GTCGCCGAAAGGCTGAC ((((((....))).)))	-17.8 kcal/mol	57.1 °C
GATCCAAGAATGGATC ((((((....))))))	-30.2 kcal/mol	46.7 °C
GATCCACGGATGGATC ((((((....))))))	-32.4 kcal/mol	48.6 °C
GATCCATAACTGGATC ((((((....))))))	-33.9 kcal/mol	48.1 °C
CGTCCGGAAACGGCTACG ((((((....)))..)))	-12.6 kcal/mol	34 °C
GAGGTCCGAAAGGAACTC (((.(((....))).)))	-40.6 kcal/mol	61.5 °C
GCGAGGTCGAAAGACCGC (((..(((....))))))	-9.59 kcal/mol	54.3 °C
GCTACAGCGAAAGCTAGC (((..(((....))))))	-16.3 kcal/mol	44.5 °C
GGTTGGGGAAACCCAACC (((((((....)))))))	-36.8 kcal/mol	66.4 °C
GTCGGCGGAAACGTCGAC ((((.((....)).))))	-51.5 kcal/mol	62 °C
GGCAGCGAAAGCTTGGCC ((((((....)))..)))	-23.7 kcal/mol	52.7 °C
GGGTACGAAAGTAGTCCC ((((((....)))..)))	-20.8 kcal/mol	36.4 °C
GCCCTGGGAAACTAGGGC (((((.(....).)))))	-44.5 kcal/mol	55.3 °C
GCACGGCGAAAGCGGCGC ((.(.((....)).).))	-24.1 kcal/mol	57 °C
GATCCGCGTTCGGATC ((((((....))))))	-36 kcal/mol	59 °C
GGTACTGGAAACAGTGCC ((.((((....)))).))	-41.8 kcal/mol	54.9 °C
GACAGCGAAAGCTACGTC ((((((....)))..)))	-13.8 kcal/mol	39.8 °C
GATCGTGAGTACGATC ((((((....))))))	-31.4 kcal/mol	54 °C

Sequence	folding enthalpy [1]	Tm [2]
GTGGCATCGAAAGATCAC (((..(((....))))))	-12.8 kcal/mol	34.2 °C
GAAACACGAAAGTGTTC (((.(((....))))))	-12.7 kcal/mol	44 °C
GCAAAACGAAAGTTTGC (((.(((....))))))	-30.6 kcal/mol	50.8 °C
GCTTGGCGAAAGCCCAGC (((.(((....))).)))	-36.6 kcal/mol	51.2 °C
GGTTGCGGAAACGTGACC (((..((....))..)))	-32.2 kcal/mol	48.8 °C
GAATACGCGAAAGCGTTC (((..(((....))))))	-7.08 kcal/mol	26.7 °C
GCTCTAGCGAAAGCTAGC (((..(((....))))))	-5.88 kcal/mol	38.3 °C
GATCGCACGGCGATC ((((((...))))))	-33 kcal/mol	69.3 °C
GAGGATGGAAACACCCTC ((((.((....)).))))	-32.6 kcal/mol	38.1 °C
GATCCTGGCAGGATC ((((((...))))))	-39.7 kcal/mol	57.7 °C
GGACCACGAAAGTGTCC (((.(((....))))))	-22 kcal/mol	56.1 °C
GTCACCCCGAAAGGGGAC (((..(((....))))))	-10.1 kcal/mol	41.4 °C
GAGCTAGGAAACTAGCTC (((((((....)))))))	-37.9 kcal/mol	62.4 °C
GATCCAAAGATGGATC ((((((....))))))	-26.4 kcal/mol	44.5 °C
GGCGTACGAAAGTAGCC (((.(((....))))))	-32.6 kcal/mol	65.5 °C
GGCGACGAAAGTCTCGCC ((((((....)))..)))	-25.7 kcal/mol	55.2 °C
GGAACGCGAAAGCGTCC (((.(((....))))))	-13.4 kcal/mol	53.8 °C
GTTGAGGGAAACTTCAGC (.(((.(....).))).)	-16.6 kcal/mol	31.7 °C
GCGTTTCGAAAGAAGCGC (((.(((....))).)))	-37.9 kcal/mol	63.1 °C
GCACAGCGAAAGCTTTGC (((.(((....))).)))	-41.2 kcal/mol	51.8 °C
GGCTACCGAAAGGTGGCC (((.(((....))).)))	-35.5 kcal/mol	68.8 °C
GTGTCAGGAAACTGACGC (.(((((....))))).)	-40.5 kcal/mol	55.4 °C
CCACTGAAAAGTGG (((((....)))))	-25.3 kcal/mol	54.5 °C
